Experimental data taken from PMC3677025 (Pharmacological research : the official journal of the …, 2012).
“And” between values parts separate entries of the source, which are not always exact repeats. Equal values may be shown once.

Columns and labels:
EphA4 [1] = biological target: T1, EphA4 (Mus musculus, UniProt Q03137); assay: ELISA, ephrin-A5 AP binding to immobilized EphA4 Fc
Summary of the method: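 Mouse EphA4 Fc was captured at 1 μg/ml on protein A wells. Ephrin-A5 AP (~0.01 nM for IC50) from HEK293 supernatant was added with test compound for 2 h in TBST and read with p-nitrophenylphosphate, minus Fc-only background. For reversibility, compound was incubated 2 h, washed 30 min, then ephrin-A5 AP added for 1 h. For mode of inhibition, ephrin-A5 AP was titrated per compound concentration and fitted one-site; Ki came from KD/Bmax versus inhibitor regression.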
Target sequence in this assay (Q03137 20-547 limits assumed): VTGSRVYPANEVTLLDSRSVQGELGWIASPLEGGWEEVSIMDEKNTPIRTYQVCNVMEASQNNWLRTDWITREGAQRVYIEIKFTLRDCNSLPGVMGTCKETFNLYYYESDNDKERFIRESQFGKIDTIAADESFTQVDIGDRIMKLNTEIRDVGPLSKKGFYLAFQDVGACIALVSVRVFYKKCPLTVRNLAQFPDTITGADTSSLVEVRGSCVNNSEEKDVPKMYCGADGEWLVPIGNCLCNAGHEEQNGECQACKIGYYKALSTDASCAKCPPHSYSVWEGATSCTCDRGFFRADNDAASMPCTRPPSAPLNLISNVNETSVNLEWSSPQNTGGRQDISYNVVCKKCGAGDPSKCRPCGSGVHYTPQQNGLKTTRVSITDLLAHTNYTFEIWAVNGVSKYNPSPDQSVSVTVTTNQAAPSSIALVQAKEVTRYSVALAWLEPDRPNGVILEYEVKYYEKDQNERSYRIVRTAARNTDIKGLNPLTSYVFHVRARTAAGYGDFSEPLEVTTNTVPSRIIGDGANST

EphA2 = EphA2 (Mus musculus, UniProt Q03145); assay: ELISA, ephrin-A5 AP binding to immobilized EphA2 Fc; settings: read-out: IC50 ± SE EphA2 ephrin-A5
Chain of EphA2 (Q03145 26-538): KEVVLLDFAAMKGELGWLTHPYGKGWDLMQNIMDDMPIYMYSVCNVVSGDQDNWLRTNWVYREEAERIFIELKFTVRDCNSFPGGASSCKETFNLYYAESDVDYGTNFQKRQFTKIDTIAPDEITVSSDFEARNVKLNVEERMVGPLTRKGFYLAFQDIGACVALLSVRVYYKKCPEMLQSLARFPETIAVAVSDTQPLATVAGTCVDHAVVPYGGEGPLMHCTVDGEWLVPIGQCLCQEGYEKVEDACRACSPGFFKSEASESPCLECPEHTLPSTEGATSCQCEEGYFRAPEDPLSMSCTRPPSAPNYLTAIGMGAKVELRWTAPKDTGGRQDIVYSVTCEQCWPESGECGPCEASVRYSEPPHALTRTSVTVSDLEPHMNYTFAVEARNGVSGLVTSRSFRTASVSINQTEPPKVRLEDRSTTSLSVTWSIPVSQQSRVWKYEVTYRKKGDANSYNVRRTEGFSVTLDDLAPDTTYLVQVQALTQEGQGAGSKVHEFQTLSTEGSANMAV

EphA3 = assay: ELISA, ephrin-A5 AP binding to immobilized EphA3 Fc; settings: read-out: IC50, inhibition of ephrin binding to EphA3
Summary of the method: (§1)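 Eph receptor Fc fusions were immobilized at 1 μg/ml in TBST on protein A-coated wells. Diluted ephrin AP fusion supernatant from transiently transfected HEK293 cells was added for 2 h with or without test compound; for IC50 it was at approximately 0.01 nM. Bound AP was read with p-nitrophenylphosphate, minus Fc-only background. IC50 came from a variable-slope log(inhibitor)–response fit, bottom constrained to 0.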

EphA7 = assay: ELISA, ephrin-A5 AP binding to immobilized EphA7 Fc
EphB1 = assay: ELISA, ephrin-B2 AP binding to immobilized EphB1 Fc; settings: concentrations up to 200 μM
Summary of the method: as §1

EphA4 [2] = biological target: T1, EphA4; assay: Ephrin-A5 Fc-induced EphA4 tyrosine phosphorylation in HT22 cells; type: cell-based; settings: read-out: IC50, EphA4 tyrosine phosphorylation, 0.5 μg/mL ephrin-A5 Fc, ELISA
Summary of the method: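 HT22 cells at ~70% confluency were serum-starved 1 h, given test compound (final DMSO ≤0.4%) for 15 min, then ephrin-A5 Fc for 20 min with compound still present. After modified RIPA lysis, phospho and total EphA4 were read by capture ELISA (anti-phosphotyrosine 1:500; cytoplasmic anti-EphA4 1:1,000), with ABTS at A405. Values were normalized to ephrin-only cells; IC50 came from 3–9 measurements.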
Target sequence in this assay (Q03137 20-986): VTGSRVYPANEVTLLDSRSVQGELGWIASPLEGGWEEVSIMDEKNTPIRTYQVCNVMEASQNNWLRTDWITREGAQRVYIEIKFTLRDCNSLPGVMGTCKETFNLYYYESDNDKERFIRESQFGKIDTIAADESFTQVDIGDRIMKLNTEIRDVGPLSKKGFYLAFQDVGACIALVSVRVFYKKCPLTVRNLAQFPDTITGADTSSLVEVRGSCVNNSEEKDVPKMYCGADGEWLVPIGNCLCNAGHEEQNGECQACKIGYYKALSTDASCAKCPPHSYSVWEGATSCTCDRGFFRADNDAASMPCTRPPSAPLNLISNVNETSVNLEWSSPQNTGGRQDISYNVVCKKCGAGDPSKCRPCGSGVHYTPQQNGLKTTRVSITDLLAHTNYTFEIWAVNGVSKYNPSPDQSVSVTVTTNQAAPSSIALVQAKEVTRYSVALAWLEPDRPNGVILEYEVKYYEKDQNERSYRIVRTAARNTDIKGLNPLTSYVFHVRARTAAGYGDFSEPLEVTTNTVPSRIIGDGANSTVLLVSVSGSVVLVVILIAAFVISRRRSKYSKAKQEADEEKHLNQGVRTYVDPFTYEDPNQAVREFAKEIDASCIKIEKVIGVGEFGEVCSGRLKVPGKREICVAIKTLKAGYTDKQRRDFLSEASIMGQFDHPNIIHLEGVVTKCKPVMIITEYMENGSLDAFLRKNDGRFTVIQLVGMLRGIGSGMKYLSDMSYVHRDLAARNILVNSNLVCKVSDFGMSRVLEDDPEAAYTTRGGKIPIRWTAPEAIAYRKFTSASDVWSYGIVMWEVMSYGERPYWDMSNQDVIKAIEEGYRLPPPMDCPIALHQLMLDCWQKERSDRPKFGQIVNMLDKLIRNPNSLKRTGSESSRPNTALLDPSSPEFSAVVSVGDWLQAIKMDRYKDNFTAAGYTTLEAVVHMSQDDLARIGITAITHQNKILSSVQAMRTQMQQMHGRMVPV

EphB2 = assay: Ephrin-B2 Fc-induced EphB2 tyrosine phosphorylation in COS cells; type: cell-based; settings: relative to concentrations inhibiting other Eph receptors
Summary of the method: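 Cells were serum-starved 1–2 h and pretreated 15 min with test compound (DMSO ≤0.4% final). They were then stimulated 20 min with compound present: COS cells with 0.8 μg/mL ephrin-B2 Fc, and B16 melanoma cells with 1.5 μg/mL anti-Fc-preclustered ephrin-B2 Fc, or Fc control. Lysates were made in modified RIPA. EphB2 (COS; 7 μg antibody) or EphB4 (B16; 20 μg antibody) was immunoprecipitated, probed for phosphotyrosine, then reprobed for the receptor.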

EphB4 = biological target: T2, EphB4 (Homo sapiens, UniProt P54760); assay: Ephrin-B2 Fc-induced EphB4 phosphorylation in HUVECs; type: cell-based; settings: at 50 μM
T2 sequence (P54760 16-987): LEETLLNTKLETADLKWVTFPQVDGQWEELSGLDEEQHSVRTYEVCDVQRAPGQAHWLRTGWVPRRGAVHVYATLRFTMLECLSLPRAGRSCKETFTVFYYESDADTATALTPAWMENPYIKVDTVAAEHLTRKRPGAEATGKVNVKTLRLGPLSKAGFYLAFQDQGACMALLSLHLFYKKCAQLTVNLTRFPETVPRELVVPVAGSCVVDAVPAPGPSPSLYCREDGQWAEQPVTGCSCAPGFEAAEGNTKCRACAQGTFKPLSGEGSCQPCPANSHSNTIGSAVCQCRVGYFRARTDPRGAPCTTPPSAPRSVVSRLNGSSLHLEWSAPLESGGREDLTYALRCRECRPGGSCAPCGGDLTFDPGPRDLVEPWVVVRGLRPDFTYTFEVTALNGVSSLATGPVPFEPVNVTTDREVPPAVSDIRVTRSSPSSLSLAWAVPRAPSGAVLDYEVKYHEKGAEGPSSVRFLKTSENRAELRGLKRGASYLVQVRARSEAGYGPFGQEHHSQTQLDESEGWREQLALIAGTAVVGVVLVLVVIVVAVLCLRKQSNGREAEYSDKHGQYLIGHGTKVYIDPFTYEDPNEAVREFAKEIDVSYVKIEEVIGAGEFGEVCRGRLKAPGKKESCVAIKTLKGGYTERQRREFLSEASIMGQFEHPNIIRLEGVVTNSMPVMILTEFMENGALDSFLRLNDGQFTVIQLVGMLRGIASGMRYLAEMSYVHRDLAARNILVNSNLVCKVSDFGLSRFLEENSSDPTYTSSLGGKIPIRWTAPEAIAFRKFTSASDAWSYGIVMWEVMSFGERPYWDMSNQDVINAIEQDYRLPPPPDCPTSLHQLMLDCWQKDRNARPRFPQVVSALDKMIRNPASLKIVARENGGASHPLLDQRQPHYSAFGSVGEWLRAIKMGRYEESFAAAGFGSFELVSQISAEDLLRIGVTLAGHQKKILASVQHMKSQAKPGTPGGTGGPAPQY
Summary of the method: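 HUVECs were serum-starved 1–2 h and preincubated 15 min with 50 μM test compound (DMSO ≤0.4% final). They were then stimulated 20 min with 0.25 μg/mL ephrin-A1 Fc plus 1.5 μg/mL ephrin-B2 Fc (preclustered with 3-fold anti-Fc), or Fc, with compound present. Lysates were made in modified RIPA with NaF and pervanadate. EphA2 (1 μg antibody) and EphB4 (20 μg antibody) immunoprecipitates were immunoblotted for phosphotyrosine; lysates were probed for receptors and β-actin.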

O=C(Oc1cc(O)cc2c1C[C@@H](OC(=O)c1cc(O)c(O)c(O)c1)[C@@H](c1cc(O)c(O)c(O)c1)O2)c1cc(O)c(O)c(O)c1 [epigallocatechin-3,5-digallate]
reversibility of inhibition of EphA4-ephrin-A5 binding (EphA4 [1]; compound washed out before adding ephrin-A5 AP): reversible
IC50 (EphA4 [1]; read-out: IC50, inhibition of EphA4-ephrin-A5 binding (text)): 8 µM
IC50 (EphA4 [1]; read-out: IC50, inhibition of EphA4-ephrin-A5 binding (text), listed as Epigallocatechin-3,5-digallate): < 10 µM
IC50 (EphA4 [1]; read-out: IC50 ± SE EphA4 ephrin-A5): 7.4 ± 1.8 µM
mode of inhibition of ephrin-A5 binding to EphA4 (EphA4 [1]; similar Bmax, increasing KD): competitive inhibitors
IC50 (EphA2): 40 ± 3.8 µM
IC50 (EphA3): < 10 µM
inhibition of ephrin binding to EphA7 (EphA7): detectably inhibited, but with lower potency
inhibition of EphB1-ephrin interaction (EphB1): no inhibition
IC50 (EphA4 [2]): 190 µM and ~190 µM
inhibition of EphB2 phosphorylation (EphB2): at higher concentrations
EphB4 phosphorylation in HUVECs (EphB4): strongly inhibits
